Source: ChEMBL document CHEMBL4342410, “Design and Discovery of N-(3-(2-(2-Hydroxyethoxy)-6-morpholinopyridin-4-yl)-4-methylphenyl)-2-(trifluoromethyl)isonicotinamide, a Selective, Efficacious, and Well-Tolerated RAF Inhibitor Targeting RAS Mutant Cancers: The Path to the Clinic” (J Med Chem, 2020)
Values after ≈ are worked out from the molar mass of the structure shown.

Tests used:
[1] = target: T1, RAF proto-oncogene serine/threonine-protein kinase (Homo sapiens, UniProt P04049); assay: Binding affinity to wild-type human partial length CRAF (I330 to T640 residues) expressed in bacterial expression system by Kinomescan method
[2] = target: T1, RAF proto-oncogene serine/threonine-protein kinase; assay: Inhibition of CRAF in human Calu6 cells assessed as reduction MEK phosphorylation measured after 1 hr by sandwich ELISA; assay type: cell-based
[3] = Cmax in nude rat xenografted with human Calu6 cells harboring KRAS Q61K mutant at 15 mg/kg, po administered daily for 18 days starting from day 13 post tumor implantation and measured on day 31; assay type: ADME, organism-based; set-up: dose 15 mg/kg, route oral; conditions: in vivo
Outline: (§1)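 Nude rats carrying Calu-6 (KRAS Q61K) NSCLC xenografts were dosed p.o. once daily at 15, 35, 75 or 150 mg/kg from day 13 to day 31 after implant. Plasma was collected after the last dose and drug concentration was measured. AUC and Cmax were calculated per dose on day 31.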

[4] = target: Serine/threonine-protein kinase B-raf (Homo sapiens, UniProt P15056); assay: Inhibition of full-length BRAF (unknown origin)
[5] = target: Epithelial discoidin domain-containing receptor 1 (Homo sapiens) (UniProt Q08345); assay: Binding affinity to wild-type human partial length DDR1 (R565 to V876 residues) expressed in bacterial expression system at 1 uM by Kinomescan method relative to control
Outline: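 KINOMEscan competition binding panel of about 456 kinases, compound tested at 1 μM. Activity is given as % of control = [(test signal − positive control signal)/(negative control signal − positive control signal)] × 100.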

[6] = Time of last measurable concentration in nude rat xenografted with human Calu6 cells harboring KRAS Q61K mutant at 35 mg/kg, po administered daily for 18 days starting from day 13 post tumor implantation and measured on day 31; assay type: ADME, organism-based; conditions: in vivo, 432 h
Outline: (§2)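 Calu-6 xenograft nude rats were dosed orally once daily at 15, 35, 75 or 150 mg/kg from day 13 after implantation to day 31. Plasma was collected after the last dose on day 31, drug concentrations were measured, and PK parameters including AUC were calculated for each dose.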

[7] = target: Voltage-gated inwardly rectifying potassium channel KCNH2 (Homo sapiens, UniProt Q12809); assay: Inhibition of human ERG by patch clamp method
Outline: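 hERG inhibition measured by manual patch clamp.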

[8] = Distribution coefficient, log D of compound at pH 6.5; assay type: physicochemical; conditions: octanol/water
[9] = Tmax in nude rat xenografted with human Calu6 cells harboring KRAS Q61K mutant at 75 mg/kg, po administered daily for 18 days starting from day 13 post tumor implantation and measured on day 31; assay type: ADME, organism-based; conditions: in vivo; outline: as §2
[10] = Tmax in nude rat xenografted with human Calu6 cells harboring KRAS Q61K mutant at 15 mg/kg, po administered daily for 18 days starting from day 13 post tumor implantation and measured on day 31; assay type: ADME, organism-based; conditions: in vivo; outline: as §2
[11] = Tmax in nude rat xenografted with human Calu6 cells harboring KRAS Q61K mutant at 150 mg/kg, po administered daily for 18 days starting from day 13 post tumor implantation and measured on day 31; assay type: ADME, organism-based; conditions: in vivo; outline: as §2
[12] = AUC (0 to 24 hrs) in nude rat xenografted with human Calu6 cells harboring KRAS Q61K mutant at 75 mg/kg, po administered daily for 18 days starting from day 13 post tumor implantation and measured on day 31; assay type: ADME, organism-based; set-up: time < 24 hr, dose 75 mg/kg, route oral; conditions: in vivo; outline: as §1
[13] = Time at which free plasma concentration stays above in vitro IC50 for CRAF in human Calu6 cells assessed as reduction MEK phosphorylation in nude rat xenografted with human Calu6 cells harboring KRAS Q61K mutant at 150 mg/kg, po; assay type: ADME, organism-based; conditions: in vivo
[14] = target: T1, RAF proto-oncogene serine/threonine-protein kinase; assay: Binding affinity to wild-type human partial length CRAF (I330 to T640 residues) expressed in bacterial expression system at 1 uM by Kinomescan method relative to control
Calu-6 [15] = assay: Antitumor activity against human Calu6 cells harboring KRAS Q61K mutant xenografted in nude rat assessed as tumor growth at 15 mg/kg, po administered daily for 18 days starting from day 13 post tumor implantation and measured on day 31 relative to control; assay type: functional
Outline: (§3)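 Nude rats bearing Calu-6 (KRAS Q61K) human NSCLC xenografts received vehicle or drug p.o. daily at 15, 35, 75 or 150 mg/kg. Dosing began 13 days after tumor implantation and ran to day 31, i.e. 18 days of treatment. Tumor volumes were read out as %T/C or % regression versus vehicle on day 31. Body weight was also tracked.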

Calu-6 [16] = assay: Antitumor activity against human Calu6 cells harboring KRAS Q61K mutant xenografted in nude rat assessed as tumor regression at 75 mg/kg, po administered daily for 18 days starting from day 13 post tumor implantation and measured on day 31 relative to control; assay type: functional; outline: as §3
Rattus norvegicus = assay: In vivo inhibition of CRAF in nude rat xenografted with human Calu6 cells harboring KRAS Q61K mutant assessed as reduction in tumor MEK phosphorylation at 150 mg/kg, po administered as single dose measured after 24 hrs by sandwich ELISA relative to control; assay type: functional; conditions: Calu-6, po
Outline: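 Calu-6 (KRAS Q61K) xenograft-bearing nude rats were given a single oral dose of 15, 35, 75 or 150 mg/kg. Tumor and blood were sampled at 1, 4, 7, 24 and 48 h post-dose. Tumor pMEK was quantified by MSD immunoassay and expressed as percent pMEK. Free plasma exposure was determined in parallel.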

[17] = Oral bioavailability in dog at 0.4 mg/kg; assay type: ADME, organism-based, Canis lupus familiaris; conditions: in vivo
[18] = Volume of distribution at steady state in mouse at 2 mg/kg, iv or 4 mg/kg, po; assay type: ADME, organism-based; conditions: in vivo, read-out: Vdss
[19] = Toxicity in human Calu6 cells harboring KRAS Q61K mutant xenografted nude rat assessed as change in body weight at 15 to 150 mg/kg, po administered daily for 18 days starting from day 13 post tumor implantation and measured during compound dosing; assay type: organism-based; conditions: in vivo, 432 h
Outline: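 Nude rats bearing Calu-6 (KRAS Q61K) NSCLC xenografts were dosed orally once daily with vehicle or 15, 35, 75 or 150 mg/kg. Dosing ran from day 13 after implantation until day 31. Body weight was tracked and expressed as percent change from initial for each treatment group versus the vehicle control.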

[20] = Cmax in nude rat xenografted with human Calu6 cells harboring KRAS Q61K mutant at 35 mg/kg, po administered daily for 18 days starting from day 13 post tumor implantation and measured on day 31; assay type: ADME, organism-based; set-up: dose 35 mg/kg, route oral; conditions: in vivo; outline: as §1
[21] = target: Platelet-derived growth factor receptor beta (Homo sapiens, UniProt P09619); assay: Binding affinity to wild-type human partial length PDGFRB (V582 to Y1009 residues) expressed in bacterial expression system by Kinomescan method
[22] = Solubility of compound in pH 6.8 Cl-free PBS buffer by shake-flask assay; assay type: physicochemical
Outline: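 Shake-flask solubility measured in chloride-free PBS at pH 6.8.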

T1 sequence (P04049 whole entry, the tested form may be a part): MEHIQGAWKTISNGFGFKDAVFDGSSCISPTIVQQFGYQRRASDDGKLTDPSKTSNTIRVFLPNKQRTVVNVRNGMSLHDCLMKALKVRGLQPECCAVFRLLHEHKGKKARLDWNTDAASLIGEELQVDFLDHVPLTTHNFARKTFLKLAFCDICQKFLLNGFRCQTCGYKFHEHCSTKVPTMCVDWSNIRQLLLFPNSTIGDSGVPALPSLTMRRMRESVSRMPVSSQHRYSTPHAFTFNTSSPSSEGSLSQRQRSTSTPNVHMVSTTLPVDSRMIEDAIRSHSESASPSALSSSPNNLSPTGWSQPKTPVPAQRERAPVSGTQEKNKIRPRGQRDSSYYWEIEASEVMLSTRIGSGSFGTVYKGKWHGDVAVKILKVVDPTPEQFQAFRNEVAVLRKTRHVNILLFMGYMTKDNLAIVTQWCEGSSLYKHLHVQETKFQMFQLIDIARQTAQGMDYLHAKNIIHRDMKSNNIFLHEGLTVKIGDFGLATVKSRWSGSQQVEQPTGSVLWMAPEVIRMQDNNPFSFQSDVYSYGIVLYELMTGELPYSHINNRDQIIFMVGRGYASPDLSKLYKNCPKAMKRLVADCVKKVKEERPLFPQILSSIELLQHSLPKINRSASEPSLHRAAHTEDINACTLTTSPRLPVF
Voltage-gated inwardly rectifying potassium channel KCNH2, sequence (Q12809 whole entry): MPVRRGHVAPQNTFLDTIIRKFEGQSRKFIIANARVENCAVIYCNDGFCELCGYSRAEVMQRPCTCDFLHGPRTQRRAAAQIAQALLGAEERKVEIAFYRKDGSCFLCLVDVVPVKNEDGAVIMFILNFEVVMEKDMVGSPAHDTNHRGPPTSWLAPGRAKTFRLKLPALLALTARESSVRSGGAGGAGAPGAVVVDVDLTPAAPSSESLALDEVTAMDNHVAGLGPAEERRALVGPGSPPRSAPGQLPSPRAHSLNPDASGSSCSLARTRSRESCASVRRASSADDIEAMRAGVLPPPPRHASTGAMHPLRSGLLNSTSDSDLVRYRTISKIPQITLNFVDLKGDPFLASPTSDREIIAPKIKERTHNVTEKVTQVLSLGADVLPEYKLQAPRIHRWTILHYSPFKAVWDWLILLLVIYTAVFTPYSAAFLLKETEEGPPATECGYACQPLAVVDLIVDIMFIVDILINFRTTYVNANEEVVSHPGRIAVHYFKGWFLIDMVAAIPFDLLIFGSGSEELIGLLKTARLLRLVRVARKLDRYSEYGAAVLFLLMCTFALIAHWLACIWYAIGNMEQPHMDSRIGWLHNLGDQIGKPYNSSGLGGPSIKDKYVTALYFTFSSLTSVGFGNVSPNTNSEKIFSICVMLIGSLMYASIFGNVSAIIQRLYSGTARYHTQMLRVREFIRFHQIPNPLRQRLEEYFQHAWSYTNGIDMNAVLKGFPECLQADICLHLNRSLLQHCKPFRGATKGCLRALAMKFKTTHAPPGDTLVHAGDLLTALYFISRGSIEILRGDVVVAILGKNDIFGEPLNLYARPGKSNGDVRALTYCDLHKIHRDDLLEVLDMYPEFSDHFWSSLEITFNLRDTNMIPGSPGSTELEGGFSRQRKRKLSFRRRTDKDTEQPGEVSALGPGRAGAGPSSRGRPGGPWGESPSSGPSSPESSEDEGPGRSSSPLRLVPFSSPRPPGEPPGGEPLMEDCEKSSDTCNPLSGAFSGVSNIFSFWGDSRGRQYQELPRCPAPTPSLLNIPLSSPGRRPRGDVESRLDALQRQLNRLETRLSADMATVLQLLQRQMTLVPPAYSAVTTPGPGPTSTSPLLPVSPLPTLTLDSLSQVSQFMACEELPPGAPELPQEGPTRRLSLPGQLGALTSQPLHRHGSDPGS
Epithelial discoidin domain-containing receptor 1 (Homo sapiens), sequence (Q08345 whole entry, the tested form may be a part): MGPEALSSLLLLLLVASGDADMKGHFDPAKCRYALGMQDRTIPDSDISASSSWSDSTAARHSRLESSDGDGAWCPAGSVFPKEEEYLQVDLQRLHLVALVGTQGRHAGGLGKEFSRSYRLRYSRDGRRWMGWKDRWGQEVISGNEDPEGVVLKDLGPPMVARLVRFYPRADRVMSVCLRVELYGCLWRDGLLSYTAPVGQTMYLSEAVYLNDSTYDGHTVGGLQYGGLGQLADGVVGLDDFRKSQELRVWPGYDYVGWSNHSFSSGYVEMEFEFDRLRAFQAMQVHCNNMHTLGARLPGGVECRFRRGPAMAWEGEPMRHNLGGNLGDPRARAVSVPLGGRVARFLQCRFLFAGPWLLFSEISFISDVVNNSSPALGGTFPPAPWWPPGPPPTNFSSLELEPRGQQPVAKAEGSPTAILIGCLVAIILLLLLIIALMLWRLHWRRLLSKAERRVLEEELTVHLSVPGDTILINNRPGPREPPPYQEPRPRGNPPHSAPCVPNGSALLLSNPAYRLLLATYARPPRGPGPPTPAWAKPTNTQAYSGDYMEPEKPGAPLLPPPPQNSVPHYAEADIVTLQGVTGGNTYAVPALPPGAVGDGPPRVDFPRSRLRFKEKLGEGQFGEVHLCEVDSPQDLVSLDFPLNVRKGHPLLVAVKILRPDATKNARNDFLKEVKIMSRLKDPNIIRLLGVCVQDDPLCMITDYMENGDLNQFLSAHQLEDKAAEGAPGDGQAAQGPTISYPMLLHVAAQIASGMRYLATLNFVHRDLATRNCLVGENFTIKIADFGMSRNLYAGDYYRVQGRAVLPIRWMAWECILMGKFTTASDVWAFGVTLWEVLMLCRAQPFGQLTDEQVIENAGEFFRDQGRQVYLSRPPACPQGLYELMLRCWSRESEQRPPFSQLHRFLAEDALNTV
Platelet-derived growth factor receptor beta, sequence (P09619 whole entry, the tested form may be a part): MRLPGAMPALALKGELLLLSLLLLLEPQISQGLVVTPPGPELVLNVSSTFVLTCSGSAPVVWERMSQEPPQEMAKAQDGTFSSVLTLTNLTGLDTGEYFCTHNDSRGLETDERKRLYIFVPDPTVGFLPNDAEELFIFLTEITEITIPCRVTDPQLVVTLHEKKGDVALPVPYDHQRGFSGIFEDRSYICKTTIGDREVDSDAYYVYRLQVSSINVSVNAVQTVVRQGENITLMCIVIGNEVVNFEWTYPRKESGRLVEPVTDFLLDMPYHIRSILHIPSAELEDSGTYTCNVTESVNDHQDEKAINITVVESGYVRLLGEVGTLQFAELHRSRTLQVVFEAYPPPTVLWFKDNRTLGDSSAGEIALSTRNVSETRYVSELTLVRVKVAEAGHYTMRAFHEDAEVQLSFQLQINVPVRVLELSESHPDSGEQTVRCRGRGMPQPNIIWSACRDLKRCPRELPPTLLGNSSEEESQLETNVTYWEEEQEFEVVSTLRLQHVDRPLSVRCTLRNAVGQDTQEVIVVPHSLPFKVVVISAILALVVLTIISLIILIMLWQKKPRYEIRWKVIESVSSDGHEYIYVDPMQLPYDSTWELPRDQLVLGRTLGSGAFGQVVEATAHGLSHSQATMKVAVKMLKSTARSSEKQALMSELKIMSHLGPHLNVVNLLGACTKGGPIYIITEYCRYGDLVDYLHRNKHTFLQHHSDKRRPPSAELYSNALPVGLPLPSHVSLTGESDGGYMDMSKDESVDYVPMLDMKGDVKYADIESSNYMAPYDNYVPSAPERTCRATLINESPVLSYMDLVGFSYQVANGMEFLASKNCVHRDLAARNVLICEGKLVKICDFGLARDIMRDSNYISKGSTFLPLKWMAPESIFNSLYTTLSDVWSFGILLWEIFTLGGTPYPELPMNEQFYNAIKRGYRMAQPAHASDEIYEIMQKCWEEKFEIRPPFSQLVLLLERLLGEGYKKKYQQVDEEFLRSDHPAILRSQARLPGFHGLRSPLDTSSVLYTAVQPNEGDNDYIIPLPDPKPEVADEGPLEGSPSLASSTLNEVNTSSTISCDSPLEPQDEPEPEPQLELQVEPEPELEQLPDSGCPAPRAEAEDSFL
Serine/threonine-protein kinase B-raf, sequence (P15056 whole entry, the tested form may be a part): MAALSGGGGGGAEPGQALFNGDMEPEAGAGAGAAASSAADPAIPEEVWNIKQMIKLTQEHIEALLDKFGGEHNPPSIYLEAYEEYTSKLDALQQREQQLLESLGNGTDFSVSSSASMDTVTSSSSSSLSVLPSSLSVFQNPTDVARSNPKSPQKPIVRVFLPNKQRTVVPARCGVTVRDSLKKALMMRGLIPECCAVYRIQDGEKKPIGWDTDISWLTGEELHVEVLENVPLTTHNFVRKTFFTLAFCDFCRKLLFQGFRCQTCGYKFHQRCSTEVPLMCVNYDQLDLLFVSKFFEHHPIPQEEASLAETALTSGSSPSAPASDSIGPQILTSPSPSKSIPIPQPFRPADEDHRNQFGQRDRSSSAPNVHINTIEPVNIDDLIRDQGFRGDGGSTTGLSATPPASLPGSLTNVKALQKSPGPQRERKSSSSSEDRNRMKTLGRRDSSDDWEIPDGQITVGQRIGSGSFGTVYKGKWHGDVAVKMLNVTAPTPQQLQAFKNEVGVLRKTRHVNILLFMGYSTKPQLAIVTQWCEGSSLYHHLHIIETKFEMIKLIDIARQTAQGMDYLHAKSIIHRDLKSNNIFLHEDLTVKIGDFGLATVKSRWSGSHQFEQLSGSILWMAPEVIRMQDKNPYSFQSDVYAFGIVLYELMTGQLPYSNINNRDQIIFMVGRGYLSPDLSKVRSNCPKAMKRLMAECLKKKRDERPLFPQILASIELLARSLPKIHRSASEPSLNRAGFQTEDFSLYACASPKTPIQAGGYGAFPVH

Cc1ccc(NC(=O)c2ccnc(C(F)(F)F)c2)cc1-c1cc(OCCO)nc(N2CCOCC2)c1 [NAPORAFENIB]
Kd [1]: 0.0036 µM
EC50 [2]: 0.014 to 0.05 µM
Cmax [3]: 878 nM
IC50 [4]: 0.0004 µM
Activity [5]: > 99%
Tlast [6]: 24 h
IC50 [7]: > 10 µM
logD [8]: > 4
Tmax [9]: 2 h
Tmax [10]: 3 h
Tmax [11]: 5.5 h
AUC at 24 h [12]: 105 µM·h
T>IC50 [13]: 24 h
Activity [14]: > 98%
T/C (Calu-6 [15]): 29%
Activity (Calu-6 [16]): 21%
inhibition in vivo at 150 mg/kg (Rattus norvegicus): 70%
bioavailability [17]: 79%
Vd [18]: 2.1 L/kg
Activity [19]: Non-Toxic
Cmax [20]: 2350 nM
Kd [21]: 0.014 µM
solubility thermodynamic [22]: 20 µM (≈ 10 µg/mL)
